Test results from paper PMC2902143 (Journal of RNAi and Gene Silencing : An International …, 2010).

Assays:
HIV-1 LTR [1] = test: HIV-1 LTR-CAT assay in HCT116 WT cells; format: cell-based; conditions: Flavopiridol, CR8#13, F07#13 100nM, 9AA 1000nM, 48hrs
Outline: (§1)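 HIV-1 LTR-CAT plasmid was transfected into HCT116 cells with or without pc-Tat. Six hours later, cells were treated with DMSO or test compound and incubated 48hrs at 37°C in complete DMEM. Dicer-/- extract was used at one tenth the amount of WT extract.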

[2] = cited from earlier work
[3] = system: infected ACH2, J1.1, OM10.1, U1 and uninfected CEM, Jurkat T-cells, and U937 cells; test: MTT assay on infected and uninfected cells; format: cell-based; conditions: 50nM and 10μM
Outline: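 Cell viability was measured by MTT assay at 50nM and at a high drug level. Uninfected CEM, Jurkat and U937 cells were grown in RPMI 1640 with FBS, L-glutamine and penicillin/streptomycin at 37°C, 5% CO2.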

HIV-1 in monocytes = conditions: ref Agbottah et al, 2005; cited from earlier work
HIV-1 in T-cells = conditions: ref Agbottah et al, 2005; cited from earlier work
HIV-1 LTR [4] = test: HIV-1 LTR-CAT assay in HCT116 Dicer-/- cells; format: cell-based; conditions: HCT116 Dicer-/- compared with HCT116 WT; 100nM; 48hrs
Outline: as §1

HIV-1 (pNL4.3) = test: Reverse transcriptase assay, pNL4.3 electroporated U937 cells; format: cell-based; conditions: Flavopiridol 200nM, 48 hours post drug treatment
HIV-1 LTR [5] = test: Luciferase assay in TSA treated TZM-bl cells; format: cell-based; conditions: TSA treatment
Outline: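 TZM-bl cells, which carry a stably integrated HIV-1 LTR-luciferase reporter, were treated with TSA for 7 days and then with test compound. Firefly luciferase activity was measured with the BrightGlo Luciferase Assay.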

HIV-1 LTR [6] = test: ChIP assay on the HIV-1 LTR in TZM-bl cells; format: cell-based; conditions: TSA for 7 days
Outline: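 TZM-bl cells carry an integrated HIV-1 LTR and were grown in DMEM with 10% FBS, 2mM L-glutamine and antibiotics. Cells were treated 7 days with sub-lethal TSA, then switched to complete medium and transfected with TAR-WT or control TAR-D RNA. ChIP was done on day 8 with HDAC-1 and Ago2 antibodies. Precipitated DNA was amplified with 0.1uM HIV-1 LTR primers.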

SMILES: Nc1c2ccccc2nc2ccccc12 [9AA, 9-Aminoacridine]
- Inhibition of Tat-mediated HIV-1 LTR transcription (CAT assay) (HIV-1 LTR [1]): moderate effects

SMILES: CC[C@H](CO)Nc1nc(NCc2ccc(-c3ccccn3)cc2)c2ncn(C(C)C)c2n1 [CR8]
- Potency relative to Cyc202 [2]: roughly 25 times
- Cell killing of uninfected cells (MTT assay) [3]: some cell killing of uninfected cells

SMILES: CC[C@H](CO)Nc1nc(NCc2ccccc2)c2ncn(C(C)C)c2n1 [Cyc202, R-roscovitine]
- Inhibition of HIV-1 in monocytes (HIV-1 in monocytes): not in monocytes
- Inhibition of HIV-1 in T-cells (HIV-1 in T-cells): effective inhibitor

SMILES: CN1CC[C@H](c2c(O)cc(O)c3c(=O)cc(-c4ccccc4Cl)oc23)[C@H](O)C1 [Flavopiridol]
- Inhibition of Tat-mediated HIV-1 LTR transcription (CAT assay) (HIV-1 LTR [4]): less potent
- RT levels in supernatant (HIV-1 (pNL4.3)): able to decrease RT levels in both cell lines
- Inhibition of Tat-mediated HIV-1 LTR transcription (CAT assay) (HIV-1 LTR [1]): inhibited viral transcription significantly better in cells that contained Dicer

SMILES: CC(/C=C/C(=O)NO)=C\[C@@H](C)C(=O)c1ccc(N(C)C)cc1 [TSA, Trichostatin-A]
- Luciferase activity of integrated HIV-1-Luc (HIV-1 LTR [5]): increased Luciferase activity
- Association of HDAC-1 and Ago2 with the HIV-1 LTR (ChIP) (HIV-1 LTR [6]): association was lost
